ED50 and MIC data for 8 compounds are collected here from ChEMBL document CHEMBL1124366, “Synthesis and biological properties of N63-carboxamides of teicoplanin antibiotics. Structure-activity relationships” (J Med Chem, 1989).

≈ marks a conversion by molar mass, not a printed value.

Common to all, as to assay type: functional
In test [1] the test system is Streptococcus pyogenes. The test can be described thus: In vivo effective dose given perorally to mice infected with Streptococcus pyogenes C 203. As to conditions: po. Put shortly: (§1)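 Mice (five per treatment group, five groups) infected intraperitoneally with about 10⁵ cells of Strep. pyogenes C 203, about 100× the LD50. ED50 (mg/kg) was calculated from the percentage of mice surviving at each dose on day 7.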

Test [2] concerns Streptococcus pyogenes. As to the kind of experiment: Subcutaneously administration into mice infected with Streptococcus pyogenes C 203. As to conditions: sc. Put shortly: as §1
Test [3] relates to Staphylococcus epidermidis. The test can be described thus: In vitro minimum inhibitory concentration against Staphylococcus epidermis ATCC 12228.
In test [4] the test system is Staphylococcus haemolyticus. The test can be described thus: In vitro minimum inhibitory concentration against Staphylococcus hemolyticus 602 cell line. Particulars: strain 602.
Test [5] relates to Staphylococcus aureus. The test can be described thus: In vitro minimum inhibitory concentration against Staphylococcus aureus Tour.
In test [6] the test system is Streptococcus pneumoniae. The test can be described thus: In vitro minimum inhibitory concentration against Streptococcus pneumoniae UC41.
In test [7] the test system is Streptococcus pyogenes. The test can be described thus: In vitro minimum inhibitory concentration against Streptococcus pyogenes C 203.
Test [8] has as its system Enterococcus faecalis. As to the kind of experiment: In vitro minimum inhibitory concentration against Streptococcus faecalis ATCC 7080.

On to `CCCCC/C=C/CCC(=O)N[C@@H]1[C@H](Oc2c3cc4cc2Oc2ccc(cc2Cl)[C@@H](O[C@@H]2O[C@@H](CO)[C@@H](O)[C@H](O)[C@@H]2NC(C)=O)[C@@H]2NC(=O)[C@H](NC(=O)[C@@H]4NC(=O)[C@H]4NC(=O)[C@@H](Cc5ccc(c(Cl)c5)O3)NC(=O)[C@H](N)c3ccc(O)c(c3)Oc3cc(O)cc4c3)c3ccc(O)c(c3)-c3c(O[C@H]4O[C@H](CO)[C@@H](O)[C@@H](O)[C@@H]4O)cc(O)cc3[C@@H](C(=O)NC3CCNCC3)NC2=O)O[C@@H](CO)[C@@H](O)[C@@H]1O`, for which the ED50 (usually the midpoint of the dose-response relation) was 89.6 mg/kg in test [1] and 0.08 mg/kg in test [2]. Moreover, the MIC in test [3] turned out to be 0.12 µg/mL (≈ 0.0612 µM); in test [4], 1 µg/mL (≈ 0.51 µM); in test [5] it was 0.12 µg/mL (≈ 0.0612 µM); in test [6] it was 0.06 µg/mL (≈ 0.0306 µM); in test [7] it was 0.06 µg/mL (≈ 0.0306 µM); in test [8], 0.12 µg/mL (≈ 0.0612 µM).

Take `CCNCCNC(=O)[C@H]1NC(=O)[C@H]2NC(=O)[C@H](NC(=O)[C@@H]3NC(=O)[C@H]4NC(=O)[C@@H](Cc5ccc(c(Cl)c5)Oc5cc3cc(c5O[C@@H]3O[C@@H](CO)[C@@H](O)[C@H](O)[C@@H]3NC(=O)CCCCCCC(C)C)Oc3ccc(cc3Cl)[C@H]2O[C@@H]2O[C@@H](CO)[C@@H](O)[C@H](O)[C@@H]2NC(C)=O)NC(=O)[C@H](N)c2ccc(O)c(c2)Oc2cc(O)cc4c2)c2ccc(O)c(c2)-c2c(O[C@H]3O[C@H](CO)[C@@H](O)[C@@H](O)[C@@H]3O)cc(O)cc21`: the ED50 in test [1] came to 300 mg/kg; in test [2], 0.18 mg/kg. For the same compound, the MIC in test [3] came out at 0.06 µg/mL (≈ 0.0308 µM); in test [4], 0.12 µg/mL (≈ 0.0615 µM); in test [5], 0.12 µg/mL (≈ 0.0615 µM); in test [6], 0.12 µg/mL (≈ 0.0615 µM); in test [7] it was 0.06 µg/mL (≈ 0.0308 µM); in test [8], 0.12 µg/mL (≈ 0.0615 µM).

As to `CNCCCN(C)C(=O)[C@H]1NC(=O)[C@H]2NC(=O)[C@H](NC(=O)[C@@H]3NC(=O)[C@H]4NC(=O)[C@@H](Cc5ccc(c(Cl)c5)Oc5cc3cc(c5O[C@@H]3O[C@@H](CO)[C@@H](O)[C@H](O)[C@@H]3NC(=O)CCCCCCC(C)C)Oc3ccc(cc3Cl)[C@H]2O[C@@H]2O[C@@H](CO)[C@@H](O)[C@H](O)[C@@H]2NC(C)=O)NC(=O)[C@H](N)c2ccc(O)c(c2)Oc2cc(O)cc4c2)c2ccc(O)c(c2)-c2c(O[C@H]3O[C@H](CO)[C@@H](O)[C@@H](O)[C@@H]3O)cc(O)cc21`, the figures for the ED50 in test [1] and in test [2] were > 300 mg/kg and 0.13 mg/kg, respectively. For the same compound, the MIC worked out at 0.06 µg/mL (≈ 0.0306 µM) in test [3]; 0.25 µg/mL (≈ 0.127 µM) in test [4]; 0.12 µg/mL (≈ 0.0611 µM) in test [5]; 0.12 µg/mL (≈ 0.0611 µM) in test [6]; 0.06 µg/mL (≈ 0.0306 µM) in test [7]; 0.12 µg/mL (≈ 0.0611 µM) in test [8].

As to `CC(=O)N[C@@H]1[C@H](O[C@@H]2c3ccc(c(Cl)c3)Oc3cc4cc(c3O[C@@H]3O[C@@H](CO)[C@@H](O)[C@H](O)[C@@H]3NC(=O)CCCCCCC(C)C)Oc3ccc(cc3Cl)C[C@H]3NC(=O)[C@H](N)c5ccc(O)c(c5)Oc5cc(O)cc(c5)[C@H](NC3=O)C(=O)N[C@H]4C(=O)N[C@H]3C(=O)N[C@@H]2C(=O)N[C@H](C(=O)NCCN(C)C)c2cc(O)cc(O[C@H]4O[C@H](CO)[C@@H](O)[C@@H](O)[C@@H]4O)c2-c2cc3ccc2O)O[C@@H](CO)[C@@H](O)[C@@H]1O`, the results for the ED50 in test [1] and in test [2] were 140 mg/kg and 0.09 mg/kg, respectively. Also, the MIC in test [3] was found to be 0.06 µg/mL (≈ 0.0308 µM); in test [4] it was 0.12 µg/mL (≈ 0.0615 µM); in test [5] it was 0.12 µg/mL (≈ 0.0615 µM); in test [6] it was 0.06 µg/mL (≈ 0.0308 µM); in test [7], 0.06 µg/mL (≈ 0.0308 µM); in test [8], 0.12 µg/mL (≈ 0.0615 µM).

For `CCN1CCCC1CNC(=O)[C@H]1NC(=O)[C@H]2NC(=O)[C@H](NC(=O)[C@@H]3NC(=O)[C@H]4NC(=O)[C@@H](Cc5ccc(c(Cl)c5)Oc5cc3cc(c5O[C@@H]3O[C@@H](CO)[C@@H](O)[C@H](O)[C@@H]3NC(=O)CCCCCCC(C)C)Oc3ccc(cc3Cl)[C@H]2O[C@@H]2O[C@@H](CO)[C@@H](O)[C@H](O)[C@@H]2NC(C)=O)NC(=O)[C@H](N)c2ccc(O)c(c2)Oc2cc(O)cc4c2)c2ccc(O)c(c2)-c2c(O[C@H]3O[C@H](CO)[C@@H](O)[C@@H](O)[C@@H]3O)cc(O)cc21` (some centres undefined), the ED50 in test [1] was 140 mg/kg; in test [2], 0.1 mg/kg. The MIC in test [3] was 0.06 µg/mL (≈ 0.0302 µM); in test [4], 0.12 µg/mL (≈ 0.0603 µM); in test [5] it was 0.12 µg/mL (≈ 0.0603 µM); in test [6], 0.06 µg/mL (≈ 0.0302 µM); in test [7], 0.06 µg/mL (≈ 0.0302 µM); in test [8] it was 0.12 µg/mL (≈ 0.0603 µM).

`CC(=O)N[C@@H]1[C@H](O[C@@H]2c3ccc(c(Cl)c3)Oc3cc4cc(c3O[C@@H]3O[C@@H](CO)[C@@H](O)[C@H](O)[C@@H]3NC(=O)CCCCCCC(C)C)Oc3ccc(cc3Cl)C[C@H]3NC(=O)[C@H](N)c5ccc(O)c(c5)Oc5cc(O)cc(c5)[C@H](NC3=O)C(=O)N[C@H]4C(=O)N[C@H]3C(=O)N[C@@H]2C(=O)N[C@H](C(=O)NCCCN2CCOCC2)c2cc(O)cc(O[C@H]4O[C@H](CO)[C@@H](O)[C@@H](O)[C@@H]4O)c2-c2cc3ccc2O)O[C@@H](CO)[C@@H](O)[C@@H]1O`: the 50% effective dose (ED50) in test [1] was > 300 mg/kg; in test [2], 0.18 mg/kg. Moreover, the MIC in test [3] came out at 0.12 µg/mL (≈ 0.0598 µM); in test [4], 0.5 µg/mL (≈ 0.249 µM); in test [5], 0.12 µg/mL (≈ 0.0598 µM); in test [6], 0.06 µg/mL (≈ 0.0299 µM); in test [7] it was 0.06 µg/mL (≈ 0.0299 µM); in test [8], 0.12 µg/mL (≈ 0.0598 µM).

With `CC(=O)N[C@@H]1[C@H](O[C@@H]2c3ccc(c(Cl)c3)Oc3cc4cc(c3O[C@@H]3O[C@@H](CO)[C@@H](O)[C@H](O)[C@@H]3NC(=O)CCCCCCC(C)C)Oc3ccc(cc3Cl)C[C@H]3NC(=O)[C@H](N)c5ccc(O)c(c5)Oc5cc(O)cc(c5)[C@H](NC3=O)C(=O)N[C@H]4C(=O)N[C@H]3C(=O)N[C@@H]2C(=O)N[C@H](C(=O)NCCN)c2cc(O)cc(O[C@H]4O[C@H](CO)[C@@H](O)[C@@H](O)[C@@H]4O)c2-c2cc3ccc2O)O[C@@H](CO)[C@@H](O)[C@@H]1O`, the ED50 in test [1] was 139 mg/kg; in test [2] it was 0.18 mg/kg. In addition, the MIC was 0.06 µg/mL (≈ 0.0312 µM) in test [3]; 0.12 µg/mL (≈ 0.0624 µM) in test [4]; 0.12 µg/mL (≈ 0.0624 µM) in test [5]; 0.12 µg/mL (≈ 0.0624 µM) in test [6]; 0.06 µg/mL (≈ 0.0312 µM) in test [7]; 0.12 µg/mL (≈ 0.0624 µM) in test [8].

Consider `CC(=O)N[C@@H]1[C@H](O[C@@H]2c3ccc(c(Cl)c3)Oc3cc4cc(c3O[C@@H]3O[C@@H](CO)[C@@H](O)[C@H](O)[C@@H]3NC(=O)CCCCCCC(C)C)Oc3ccc(cc3Cl)C[C@H]3NC(=O)[C@H](N)c5ccc(O)c(c5)Oc5cc(O)cc(c5)[C@H](NC3=O)C(=O)N[C@H]4C(=O)N[C@H]3C(=O)N[C@@H]2C(=O)N[C@H](C(=O)NCCCCCN(C)C)c2cc(O)cc(O[C@H]4O[C@H](CO)[C@@H](O)[C@@H](O)[C@@H]4O)c2-c2cc3ccc2O)O[C@@H](CO)[C@@H](O)[C@@H]1O`, for which the ED50 stood at 112 mg/kg in test [1] and 0.12 mg/kg in test [2]. In addition, the MIC was determined as 0.12 µg/mL (≈ 0.0602 µM) in test [3]; 0.5 µg/mL (≈ 0.251 µM) in test [4]; 0.12 µg/mL (≈ 0.0602 µM) in test [5]; 0.06 µg/mL (≈ 0.0301 µM) in test [6]; 0.06 µg/mL (≈ 0.0301 µM) in test [7]; 0.12 µg/mL (≈ 0.0602 µM) in test [8].
